# Screening results (PubChem)
# Shown are actives, neighbours in structure and some others; about 2.9% of the full set was active somewhere.
# DENV2 CPE: inhibitors of DENV2 cytopathic effect | DENV2-infected cells, cytopathic effect rescue, plate reader | CPE inhibition, % at 9.99 µM | 350,000 compounds, 1.7% hits | AID 651640; in the data active means CPE inhibition above about 20%, passing the limit was not always enough; inconclusive means no clear call, values can overlap the other calls; tested in BHK-21 cells;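 further: 0% = median of neutral control wells and 100% = median of positive control wells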
# CAL PDZ FP-1: blocks peptide binding to human CAL PDZ domain; AID 504414; inhibition, % at 20 µM; 330,000 compounds, 0.02% hits; purified CAL PDZ, TMR-peptide fluorescence polarization, 1 h;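 active means highest replicate inhibition of at least 40%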;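 further: plate controls were DMSO neutral control wells for no effect and unlabeled competitor peptide control wells for full effect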
#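 material = purified tagged CAL PDZ domain construct (CerCALP) | buffer or medium = sodium phosphate/NaCl buffer pH 7.4 with TCEP, IgG, Thesit | reagent = TMR-labelled reporter peptide T*-PRC34 bound in PDZ groove | incubation = 1 h room-temperature incubation prior to read | measured by = fluorescence polarization (mP) | evaluation = percent inhibition from loss of millipolarization | control set = unlabelled peptide and DMSO controls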
# ERAP1 HTS inh: blocks human ERAP1 aminopeptidase activity; Q9NZ08; recombinant ERAP1, Leu-AMC fluorescence, 60 min; 340,000 compounds, 0.15% hits; inhibition, % at 10.7 µM;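 active means mean replicate inhibition of at least 30%, or all replicates individually reaching that 30% level; inactive means mean below 30% and not every replicate reaching it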;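 further: 0% = neutral control wells and 100% = L-leucinethiol positive control wells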
# SIRT5 block: sirtuin-5 (human) deacylase inhibition; 330,000 compounds, 1.1% hits; Purified SirT5, succinyl-peptide AMC, trypsin-coupled fluorescence; Q9NXA8; inhibition, % at 15 µM; in the data active means inhibition above about 15%; inconclusive means no clear call, values can overlap the other calls
# Target sequence (Q9NXA8 whole entry, looked up): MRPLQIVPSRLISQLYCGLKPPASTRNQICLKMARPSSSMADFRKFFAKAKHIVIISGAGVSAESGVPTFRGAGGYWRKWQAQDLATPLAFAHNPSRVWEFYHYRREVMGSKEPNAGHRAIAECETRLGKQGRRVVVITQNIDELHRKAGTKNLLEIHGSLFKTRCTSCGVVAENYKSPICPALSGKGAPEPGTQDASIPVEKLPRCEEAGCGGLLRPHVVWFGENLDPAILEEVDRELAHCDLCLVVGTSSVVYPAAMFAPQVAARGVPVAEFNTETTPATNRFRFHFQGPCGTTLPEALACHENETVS
# CAL PDZ FP-2: blocks peptide binding to the human CAL PDZ domain. inhibition, % at 24.9 µM. 300,000 compounds, 0.92% hits. purified CAL PDZ, TMR-peptide fluorescence polarization, 1 h. Q9HD26;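 active means mean inhibition of at least 30% with at least half of replicates also reaching 30%; inconclusive means no clear call, values can overlap the other calls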;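 further: 0% = DMSO neutral control and 100% = excess unlabeled competitor peptide PRC23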
# S100A4 inh HTS: S100A4-myosin IIA interaction inhibition. S100A4/TAMRA-MyoIIA peptide fluorescence polarization. inhibition, % at 10.7 µM. 360,000 compounds, 0.14% hits. AID 652163;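 active means mean inhibition of at least 70% across replicates, with every replicate also reaching that level; inconclusive means mean inhibition reaches 70% but some replicates fall short; inactive means mean inhibition below 70%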
# Target sequence (P26447 whole entry, looked up): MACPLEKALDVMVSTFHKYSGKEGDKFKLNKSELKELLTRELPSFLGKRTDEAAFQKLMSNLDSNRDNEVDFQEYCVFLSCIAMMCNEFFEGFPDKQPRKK
#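 Material: S100A4 monomer (human). Medium: Calcium-containing HEPES buffer, pH 7.2. Probe or stimulus: labelled myosin peptide probe, 5 nM. Compound dosing: one concentration per compound. Timing: polarization read 5 min after assay mix addition, stable 5–60 min. Benchmarks: DMSO as neutral control, TFP as positive control.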
# Starred values were filed as active, the others as inactive; ? = inconclusive; / = no result given.
SMILES,DENV2 CPE,CAL PDZ FP-1,ERAP1 HTS inh,SIRT5 block,CAL PDZ FP-2,S100A4 inh HTS
COc1cc(C(=O)N2CCNCC2)cc(OC)c1OC,-7,0,-1,21*,-2,-10
C[C@@H]1CCCCO[C@@H](CN(C)Cc2ccc(C(F)(F)F)cc2)[C@@H](C)CN([C@H](C)CO)C(=O)c2cc(NS(=O)(=O)c3cccs3)ccc2O1,-3,/,4,2,/,17
CCCCCCCC(=O)OCC(O)CO (centres undefined),0,-1,0,-2,-1,-3
C[C@@H]1CN([C@@H](C)CO)C(=O)c2c(c3ccccc3n2C)-c2ccccc2CO[C@H]1CN(C)Cc1ccc(-c2ccccc2)cc1,-3,/,-4,4,/,4
CCOC(=O)C1=CN(Cc2cccc(Br)c2)S(=O)(=O)N(C)C1C (centres undefined),37*,1,12,42*,-2,-2
COc1ccc2cc(C(=O)NCc3ccccc3)c(=O)oc2c1,-1,0,-5,-1,-3,-5
OCC1OCOC2C(CO)OCOC12 (centres undefined),123*,1,-1,2,-5,6
Cc1cccc(S(=O)(=O)N(C)C[C@H]2OCc3ccccc3-c3c(n(C)c4ccccc34)C(=O)N([C@H](C)CO)C[C@@H]2C)c1,-7,/,1,4,/,7
C[C@@H]1CN([C@@H](C)CO)C(=O)c2cc(NS(=O)(=O)c3ccccc3)ccc2O[C@@H](C)CCCCO[C@@H]1CN(C)CC1CCCCC1,55*,/,0,8,/,-6
C[C@@H]1CN([C@H](C)CO)C(=O)Cc2cc(NS(=O)(=O)c3ccc(Cl)cc3)ccc2O[C@H]1CN(C)Cc1ccc2c(c1)OCO2,1,/,3,11,/,-6
CCC(C)c1ccccc1NC(=O)COC(=O)CCc1cc(OC)c(OC)c(OC)c1 (centres undefined),/,-1,/,/,83*,/
C[C@H](NC(=O)C[C@@H]1C=C[C@@H](NC(=O)Nc2ccc3c(c2)OCO3)[C@H](CO)O1)c1ccccc1,-3,/,-1,-1,/,16
COCCN(C(=O)CSc1nc2ccccc2s1)c1c(N)n(Cc2ccccc2)c(=O)[nH]c1=O,-2,-1,0,-7,99*,-23
CCOc1cc(/C=N/N=C2/NC(=O)C(CC(=O)O)S2)ccc1OCc1ccc(Cl)cc1 (centres undefined),-2,-2,-4,6,-3,-1
Cc1cccc(-c2ccc([C@H]3[C@@H](CO)N4CCCCN(S(=O)(=O)c5cccc(C)c5)C[C@H]34)cc2)c1,55*,/,-1,3,/,-1
C[C@@H]1CN([C@@H](C)CO)C(=O)c2cccc(NC(=O)C3CCCCC3)c2O[C@@H]1CN(C)C(=O)Nc1ccc(F)cc1,2,/,-2,-3,/,-2
CN(C)C(=O)CN1c2cccc3cccc(c23)S1(=O)=O,-3,-1,0,-2,31*,-9
CCC(=O)N1CC[C@@H]2[C@H]1c1cc(-c3ccc(F)cc3)ccc1N[C@@H]2CO,?,/,2,-2,/,0
COCC(=O)Nc1ccc2c(c1)OC[C@H](C)N(C(=O)Cc1cccnc1)C[C@@H](C)[C@H](OC)CN(C)C2=O,26*,/,-3,1,/,-11
COc1cccc(NC(=O)N[C@H]2C=C[C@H](CC(=O)NCc3ccccn3)O[C@H]2CO)c1,29*,/,-3,-3,/,-3
Cc1ccc(N2C(=O)C3C(C2=O)C(C(=O)c2ccc(Cl)cc2)N2CCCC32)cc1 (centres undefined),/,0,/,/,42*,/
Cc1nn(-c2ccccc2)c2c1C(c1ccccc1)C(C#N)=C(N)O2 (centres undefined),/,0,/,/,-1,/
O=C(Nc1ccc(Cl)c(Cl)c1)N[C@@H]1CC[C@H](CCn2cc(C3CCCC3)nn2)O[C@@H]1CO,28*,/,-1,5,/,2
O=C(Nc1ccc(F)c(Cl)c1)Nn1cnnc1,76*,-2,3,-1,-5,-3
Cc1ccc(CNC(=O)CSc2ccc(-c3cccs3)nn2)cc1,20*,-6,1,/,4,2
SMILES,DENV2 CPE,CAL PDZ FP-1,ERAP1 HTS inh,SIRT5 block,CAL PDZ FP-2,S100A4 inh HTS
COc1ccc(NC(=O)N(C)C[C@@H]2Oc3c(NS(=O)(=O)c4ccc(F)cc4)cccc3C(=O)N([C@H](C)CO)C[C@H]2C)cc1,2,/,/,/,/,/
C[C@H]1CCCCO[C@H](CN(C)Cc2ccc(C(F)(F)F)cc2)[C@@H](C)CN([C@@H](C)CO)C(=O)c2cc(NS(=O)(=O)c3cn(C)cn3)ccc2O1,1,/,5,9,/,2
C[C@@H]1CN([C@H](C)CO)C(=O)Cc2cc(NS(=O)(=O)c3ccccc3)ccc2O[C@@H]1CN(C)Cc1ccccc1,-10,/,0,4,/,79*
O=C(NNCc1ccc(O)cc1)c1ccccc1Cl,75*,-5,3,-1,0,-3
O=C(OCC(=O)N1CCc2ccccc21)[C@@H]1CCCN1S(=O)(=O)c1ccccc1F,49*,-1,0,-4,-5,-14
O=c1ccn(Cc2ccccc2)c2ccccc12,-1,0,-1,36*,-3,-21
COc1ccc(NC(=O)Nc2ccc3c(c2)C(=O)N([C@H](C)CO)C[C@@H](C)[C@@H](CN(C)C(=O)Nc2ccc(F)cc2)O3)cc1,3,/,0,2,/,-5
CNC[C@@H]1Oc2c(N)cccc2C(=O)N([C@H](C)CO)C[C@H]1C,-3,/,2,2,/,4
C[C@@H]1CN([C@@H](C)CO)C(=O)c2cc(NS(=O)(=O)c3cn(C)cn3)ccc2O[C@@H](C)CCCCO[C@H]1CN(C)C(=O)Cc1ccccc1,-5,/,-2,17*,/,1
COc1cc2[nH]c(=S)n(Cc3ccc(C)cc3)c(=O)c2cc1OC,0,8,13,-6,40*,4
CCCCN(CC)CCNC(=O)Cn1cnc2sc(C)c(S(=O)(=O)N3CCC(C)CC3)c2c1=O,11,0,-2,-2,44*,9
COc1ccc(S(=O)(=O)N[C@@H]2CC[C@H](CCn3cc(C(C)C)nn3)O[C@H]2CO)cc1,-5,/,1,6,/,-16
CCOC(=O)C1=C(C)NC(=O)NC1c1ccc(Br)o1 (centres undefined),/,1,/,/,0,/
